MT stabilizer – microtubule stabilizers in HeLa cells, primary screen, imaging, high-content imaging | HeLa tubulin immunostaining HCS, 24 h; share of cells brighter than vehicle mean+2SD | % tubulin-high responders, % at 10 µM | 200,000 tested, 0.83% active;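 active means plate Z-score above 3 for both tubulin-high and condensed-nucleus cell shares, with cell loss under 80%, at 10 µM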;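 further: anti alpha tubulin signal scored within the nucleus-defined area of each cell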
Ba/F3 V617F tox – reduced viability of JAK2V617F-dependent Ba/F3 cells, primary screen, JAK2V617F inhibitor project, cell-based, Ba/F3 EpoR-JAK2V617F, luminescence. ATP luminescence. inhibition, % at 5.6 µM. 220,000 tested, 1.1% active. AID 1446, 2008;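 active means inhibition above the campaign mean plus 3 SD over all tested compounds, cut at about 24% in these data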;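 further: cytokine-independent growth of Ba/F3 cells driven by EpoR plus mutant JAK2; 0% = DMSO-treated cells and 100% = JAK inhibitor I control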
APP transl inh – inhibitors of APP translation via 5'UTR reporter, primary screen, APP 5'UTR luciferase, SH-SY5Y cells; SH-SY5Y APP 5'UTR-luciferase reporter, luminescence; 190,000 tested, 0.82% active; inhibition, % at 2 µM; AID 1285, 2008;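 active means inhibition above a set limit, derived from the sample mean plus 3 SD, cut at about 45% in these data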
b-catenin transl – modulators of beta-catenin nuclear translocation, primary screen, imaging, HeLa cells, immunofluorescence, high-content; nuclear translocation activity, % at 5 µM; AID 1665, 2009; 190,000 tested, 0.3% active;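 active means nuclear translocation activity above 50% at 5 µM, with a well cell count of 50 or more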;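 further: per-cell ratio of nuclear to cytoplasmic median beta-catenin stain intensity; plate controls were DMSO negative control for no effect and GSK-3 inhibitor IX positive control for full effect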
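Test system: human HeLa cells, native beta-catenin. Compound dosing: 5 µM primary single dose, 0.1% DMSO, 0.02–20 µM confirmation series. Incubation: compound exposure 24 h at 37°C. Detection: beta-catenin immunostaining with DAPI counterstain, 20x imaging, 6 fields/well. Read-out basis: Nuclear/cytoplasmic beta-catenin signal ratio, % activation.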
BaF3 parental – parental Ba/F3 cell viability inhibition, counter-screen for JAK2V617F inhibitor project, murine pro-B, CellTiter-Glo luminescence. CellTiter-Glo ATP luminescence. inhibition, % at 5.6 µM. 220,000 tested, 1.1% active. AID 1486, 2009;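 active means inhibition above a per-campaign cutoff, the mean inhibition of all tested compounds plus 3 SD, cut at about 27% in these data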;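 further: 0% = DMSO wells and 100% = JAK Inhibitor I control wells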
IEC-6 cytotox – cytotoxicity in IEC-6 intestinal epithelial cells, primary screen, cytotoxicity control for KLF5 inhibitor project, cell-based, luminescence; IEC-6 cytotoxicity, luminescence viability; inhibition, % at 5 µM; 290,000 tested, 0.78% active; in the data active means inhibition above about 22%;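 further: 0% = plate median of test compound wells and 100% = cytotoxic reference compound wells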
BaF3 tox 2 – parental Ba/F3 cell viability inhibition, counter-screen for JAK2V617F inhibitor project, murine pro-B, CellTiter-Glo luminescence | inhibition, % at 5.6 µM | cells kept alive by added IL-3 | 580 tested, 31% active | AID 1520, 2009 | shares compounds with Ba/F3 V617F tox;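 active means cell growth inhibition above the hit limit set in the earlier mutant JAK2 cell screen, cut at about 27% in these data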;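 further: plate controls were DMSO-treated cells for no effect and JAK Inhibitor I control wells for full effect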
JAK2V617F confrm – viability loss in Ba/F3 EpoR-JAK2V617F cells, confirmation, JAK2V617F inhibitor project, cell-based, luminescence, triplicate. shares compounds with Ba/F3 V617F tox. CellTiter-Glo luminescence. inhibition, % at 5.6 µM. 580 tested, 66% active;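 active means mean inhibition above the hit cutoff derived in the earlier primary screen, cut at about 25% in these data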;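 further: 0% = DMSO-treated cells and 100% = JAK inhibitor I control wells; higher means lower luminescence from reduced cell ATP and viability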
Starred values were filed as active, the others as inactive. Sampled rows, rich in hits. Any-hit rate of the full collection: about 2.2%.

For COc1ccc2[nH]cc(CCNC(=O)C3CC(=O)N(c4ccc(Cl)cc4)C3)c2c1 (centres undefined) the results were IEC-6 cytotox 4.
Screening CCCCCn1c(=O)[nH]c2cc(C(=O)NCCCN3CCCCC3CC)ccc2c1=O (centres undefined) returned IEC-6 cytotox -4.
Screening O=C(Nc1nnc(Cc2ccccc2F)s1)Nc1ccccc1F returned IEC-6 cytotox -5.
CC(=O)n1nc(-c2ccc(Cl)cc2)nc1NCc1ccco1 was read as MT stabilizer 2, Ba/F3 V617F tox -1, APP transl inh -15, BaF3 parental 4 and IEC-6 cytotox -1.
CCN(C(=O)CSc1nnc(C)n1-c1ccccc1)C1CCS(=O)(=O)C1 (centres undefined) was read as MT stabilizer 4, Ba/F3 V617F tox -2, APP transl inh -6, b-catenin transl 0, BaF3 parental 0 and IEC-6 cytotox 2.
`O=C(COC(=O)c1ccncc1)Nc1cc(Cl)ccc1Cl` gave MT stabilizer 2, Ba/F3 V617F tox 45*, APP transl inh 18, b-catenin transl -2, BaF3 parental 4, IEC-6 cytotox -3, BaF3 tox 2 -5 and JAK2V617F confrm -1.
COc1ccc(-c2cc(-c3cc(C)ccc3O)[nH]n2)cc1 was read as MT stabilizer 1, Ba/F3 V617F tox 32*, APP transl inh -62, b-catenin transl 2, BaF3 parental 10, IEC-6 cytotox -3, BaF3 tox 2 25 and JAK2V617F confrm 80*.
Oc1ccc(-c2nc3ccc4ccccc4c3c3c2CCC3)cc1O was read as MT stabilizer 8, Ba/F3 V617F tox 63*, APP transl inh 1, b-catenin transl -1, BaF3 parental 3, IEC-6 cytotox 1, BaF3 tox 2 53* and JAK2V617F confrm 97*.
For Cc1ccc(NC(=O)C(=Cc2ccc(C(=O)O)cc2)C(=O)Nc2ccc(C)cc2C)c(C)c1 the results were Ba/F3 V617F tox 36*, b-catenin transl 4, BaF3 parental 1, IEC-6 cytotox -8, BaF3 tox 2 6 and JAK2V617F confrm 61*.
For CCCn1c(CC)nc([N+](=O)[O-])c1S(=O)(=O)c1ccccc1 the results were MT stabilizer 1, Ba/F3 V617F tox 49*, APP transl inh 14, b-catenin transl 0, BaF3 parental 8, IEC-6 cytotox 5, BaF3 tox 2 -2 and JAK2V617F confrm 70*.
`O=[N+]([O-])c1cnc(Sc2ccncn2)s1` gave Ba/F3 V617F tox 73*, b-catenin transl 2, BaF3 parental -7, IEC-6 cytotox 12, BaF3 tox 2 29* and JAK2V617F confrm 96*.
`Cc1ccc(S(=O)(=O)N2CCC(C(=O)N[C@@H](C)C(=O)Nc3ccc4c(c3)OCO4)CC2)cc1` gave MT stabilizer 2, Ba/F3 V617F tox 43*, b-catenin transl -1, BaF3 parental 7, IEC-6 cytotox 2, BaF3 tox 2 0 and JAK2V617F confrm 6.
NC(=O)Cn1cnc2nc3n(c2c1=O)CCC3 was read as MT stabilizer 4, Ba/F3 V617F tox -2, APP transl inh -31, b-catenin transl 0, BaF3 parental 4 and IEC-6 cytotox -3.
For O=C(CCl)N=c1sccn1Cc1ccc(Cl)cc1Cl the results were MT stabilizer 4, Ba/F3 V617F tox 101*, APP transl inh 8, b-catenin transl 4, BaF3 parental -10, IEC-6 cytotox 99*, BaF3 tox 2 21 and JAK2V617F confrm 99*.
`Cc1cc(C(=O)CN2C(=O)NC(C)(c3ccccc3)C2=O)c(C)n1CC1CCCO1` (centres undefined) gave MT stabilizer 5, Ba/F3 V617F tox 0, APP transl inh -7, b-catenin transl -2, BaF3 parental 6 and IEC-6 cytotox 2.
`COc1ccc(N=Nc2n(C)c3ccccc3[n+]2C)cc1` gave Ba/F3 V617F tox 26*, b-catenin transl 3, BaF3 parental 22, IEC-6 cytotox 18, BaF3 tox 2 35* and JAK2V617F confrm 22.
`Cc1c(C(=O)O)[nH]c2c1C(=O)CC(c1ccc(C(C)(C)C)cc1)C2` (centres undefined) gave IEC-6 cytotox -2.
`CNC(=O)CN(Cc1ccccc1)S(=O)(=O)c1ccc(Cl)cc1` gave IEC-6 cytotox -1.
CC(C)Nc1ccc(Cl)cc1[N+](=O)[O-] was read as Ba/F3 V617F tox -4, b-catenin transl -2, BaF3 parental 2 and IEC-6 cytotox 2.
COc1cc(/C=C2\COC/C(=C\c3ccc(O)c(OC)c3)C2=O)ccc1O was read as Ba/F3 V617F tox 25*, b-catenin transl -1, BaF3 parental -8, IEC-6 cytotox 3, BaF3 tox 2 14 and JAK2V617F confrm 91*.
COCc1cc(=O)[nH]c(SCC(=O)Nc2ccccc2)n1 was read as MT stabilizer 4, Ba/F3 V617F tox 95*, APP transl inh -11, b-catenin transl -7, BaF3 parental -4, IEC-6 cytotox -11, BaF3 tox 2 -4 and JAK2V617F confrm -2.
COc1cc(SC)ccc1C(=O)N1CCc2ccccc21 was read as IEC-6 cytotox 2.
`CN1CCCN(C(=O)c2c(F)cccc2Cl)CC1` gave IEC-6 cytotox -5.
CCN(CC)CCNC1=NCCn2c1cc1cc(OC)ccc12 was read as MT stabilizer 2, Ba/F3 V617F tox 5, APP transl inh -13, BaF3 parental 9 and IEC-6 cytotox 2.
Screening S=c1[nH]nc(-c2cc(-c3ccccc3)n[nH]2)n1/N=C/C(Br)=C/c1ccccc1 returned Ba/F3 V617F tox 1, b-catenin transl 2, BaF3 parental -4 and IEC-6 cytotox 4.
Screening CC1(C)Cc2nc3sc4c(SCC(=O)NCc5ccco5)ncnc4c3cc2CO1 returned MT stabilizer 29*, Ba/F3 V617F tox 72*, APP transl inh -12, b-catenin transl 59*, BaF3 parental 25, IEC-6 cytotox 13, BaF3 tox 2 62* and JAK2V617F confrm 90*.

Screens deposited in PubChem BioAssay by several laboratories.
